Experimental data from ChEMBL document CHEMBL2429850, “In vitro and in vivo effects of (-)-epigallocatechin 3-O-gallate on Leishmania amazonensis” (J Nat Prod, 2013).
Calls of active or inactive are those of the source. The rule behind the calls is not given here.

What was measured:
Mus musculus [1] = assay: Toxicity in stationary-phase promastigotes of Leishmania amazonensis MHOM/BR/75/LTB0016 infected BALB/c mouse assessed as serum alanine aminotransferase level at 30 mg/kg, po administered 5 times per week; format: organism-based; set-up: dose 30 mg/kg, route oral; settings: in vivo
Outline: (§1)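 Infected BALB/c mice (2 × 10^6 promastigotes intradermally, ear) were dosed orally at 30 mg/kg/day in PBS, once daily, five times a week, to day 52. The PBS-treated group served as control. Serum was collected at euthanasia, and ALT, AST and creatinine were measured with colorimetric kits. n = 5.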

Leishmania amazonensis [2] = assay: Antileishmanial activity against intracellular amastigotes of Leishmania amazonensis MHOM/BR/75/LTB0016 infected in Swiss mouse peritoneal macrophages assessed as inhibition of infection index after 72 hrs by light microscopic analysis; format: functional, organism-based
Outline: (§2)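 Peritoneal macrophages from Swiss mice (6−8 weeks), plated in RPMI at 2 × 10^6 cells/mL, infected with L. amazonensis promastigotes (MOI 3.0) for 3 h at 37 °C, 5% CO2; free parasites washed off. Infected cells incubated with compound (3, 6, and 12 μM) or PBS vehicle for 72 h. Light microscopy, ≥200 cells per coverslip in duplicate. Infection index = % infected macrophages × amastigotes/total macrophages. IC50 by logarithmic regression. Three independent experiments; pentamidine (12 μM) reference.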

Leishmania amazonensis [3] = assay: Antileishmanial activity against stationary-phase promastigotes of Leishmania amazonensis MHOM/BR/75/LTB0016 infected in BALB/c mouse assessed as reduction of lesion size at 30 mg/kg, po administered 5 times per week; format: functional, organism-based; set-up: dose 30 mg/kg
Outline: (§3)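 BALB/c mice (five per group, specific pathogen-free) infected intradermally in the right ear with 2 × 106 L. amazonensis promastigotes. Compound diluted in PBS, given orally at 30 mg/kg/day once daily, five times a week, until day 52. Controls received oral sterile PBS. Meglumine antimoniate 30 mg/kg/day ip served as positive control. Lesions measured twice weekly by dial caliper. Parasite load from excised, weighed, minced ears by limiting dilution in Schneider's medium with 10% FCS; growth read after 7 days at 26 °C. n = 5 ears.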

Mus musculus [4] = assay: Toxicity in stationary-phase promastigotes of Leishmania amazonensis MHOM/BR/75/LTB0016 infected BALB/c mouse assessed as serum aspartate aminotransferase level at 30 mg/kg, po administered 5 times per week; format: organism-based; set-up: dose 30 mg/kg, route oral; settings: in vivo; outline: as §1
Leishmania amazonensis [5] = assay: Antileishmanial activity against stationary-phase promastigotes of Leishmania amazonensis MHOM/BR/75/LTB0016 infected in BALB/c mouse assessed as reduction of parasite burden at 30 mg/kg, po administered 5 times per week; format: functional, organism-based; set-up: dose 30 mg/kg; outline: as §3
Leishmania amazonensis [6] = assay: Antileishmanial activity against intracellular amastigotes of Leishmania amazonensis MHOM/BR/75/LTB0016 infected in Swiss mouse peritoneal macrophages assessed as growth inhibition at 12 uM after 72 hrs; format: functional; settings: MHOM/BR/75/LTB0016, 72 h, read-out: GI; outline: as §2
[7] = Selectivity index, ratio of IC50 for Swiss mouse peritoneal macrophages to IC50 for intracellular amastigotes of Leishmania amazonensis MHOM/BR/75/LTB0016
Outline: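 Ratio of the macrophage IC50 (AlamarBlue, 72 h) to the intracellular amastigote IC50 (infection index, 72 h).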

Mus musculus [8] = assay: Toxicity in stationary-phase promastigotes of Leishmania amazonensis MHOM/BR/75/LTB0016 infected BALB/c mouse assessed as serum creatinine level at 30 mg/kg, po administered 5 times per week; format: organism-based; set-up: dose 30 mg/kg, route oral; settings: in vivo; outline: as §1
[9] = Cytotoxicity against Swiss mouse peritoneal macrophages after 72 hrs by Alamar blue assay; format: cell-based; settings: Peritoneal macrophage cell
Outline: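 Swiss mouse peritoneal macrophages (2 × 10^6 cells/mL) adhered 1 h at 37 °C, 5% CO2; nonadherent cells washed off. Exposed to compound (3 to 3000 μM) for 72 h, washed, then AlamarBlue (10% v/v) for 12 h at 37 °C. Absorbance read at 570 nm. IC50 by logarithmic regression. 0.1% Triton X-100 lysis as positive control; PBS vehicle control; three independent experiments.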

[10] = Selectivity index, ratio of CC50 for Balb/c mouse peritoneal macrophages to IC50 for promastigotes of Leishmania amazonensis IFLA/BR/1967/PH-8; format: functional

| SMILES | Activity (Mus musculus [1]) | inhibition (Leishmania amazonensis [2]) | IC50 (Leishmania amazonensis [2]; MHOM/BR/75/LTB0016, 72 h) | Activity (Leishmania amazonensis [3]) | Activity (Mus musculus [4]) | Activity (Leishmania amazonensis [5]) | inhibition of growth at 12 µM (Leishmania amazonensis [6]) | Ratio IC50 [7] | Activity (Mus musculus [8]) | IC50 [9] | Ratio CC50/IC50 [10] |
| --- | --- | --- | --- | --- | --- | --- | --- | --- | --- | --- | --- |
| O=C(O[C@@H]1Cc2c(O)cc(O)cc2O[C@@H]1c1cc(O)c(O)c(O)c1)c1cc(O)c(O)c(O)c1 [EPIGALOCATECHIN GALLATE] | Non-toxic | Dose-dependent effect | 1.6 µM | Active | Non-toxic | Active | 83.6% | 129.4 | Non-toxic | 436 µM |  |
| CCCCCCCCCCCCCCCCOP(=O)([O-])OCC[N+](C)(C)C [MILTEFOSINE] |  |  |  |  |  |  |  |  |  |  | 28.9 |
